GSTO1 counter = inhibitors of recombinant GSTO1, primary screen, counter-screen for RBBP9 inhibitor project, biochemical, fluorescence polarization; 300,000 compounds, 1.1% hits; AID 1974, 2009; Glutathione S-transferase omega-1 (Homo sapiens), P78417; activity-based probe fluorescence polarization; inhibition, % at 5.96 µM;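 active = inhibition above the campaign mean inhibition plus 3 SD, cut at about 35% in these data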;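 note: 0% = GSTO1-1 with DMSO and 100% = wells lacking GSTO1-1 enzyme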
EBNA-1 inh = EBNA-1 DNA-binding inhibitors, primary screen, biochemical, fluorescence polarization. inhibition, % at 14.8 µM. 300,000 compounds, 0.34% hits. AID 1950, 2009; in the data active = inhibition above about 28%
procasp7 counter = procaspase-7 activators, primary screen, counter-screen for procaspase-3 activator project, biochemical, absorbance, HTS, human; activation, % at 8.5 µM; 330,000 compounds, 0.093% hits; Caspase-7 (Homo sapiens), P55210; recombinant procaspase-7, Ac-DEVD-pNA absorbance 405 nm; D23A/D198A/D206A triple mutant, cannot self-cleave; scale: DMSO 0, 5 µM enzyme 100;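 active = percent activation above the screen-wide mean plus 3 SD, cut at about 25% in these data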
Target sequence (P55210 whole entry D23A/D198A/D206A): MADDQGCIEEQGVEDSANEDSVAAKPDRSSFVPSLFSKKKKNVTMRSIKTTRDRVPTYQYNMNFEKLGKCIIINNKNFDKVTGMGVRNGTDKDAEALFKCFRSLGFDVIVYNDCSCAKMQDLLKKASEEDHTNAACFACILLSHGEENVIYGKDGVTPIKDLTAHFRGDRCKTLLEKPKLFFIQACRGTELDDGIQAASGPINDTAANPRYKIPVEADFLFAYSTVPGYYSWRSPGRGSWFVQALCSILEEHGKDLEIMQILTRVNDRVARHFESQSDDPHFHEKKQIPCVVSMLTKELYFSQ
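Assay system: Uncleavable procaspase-7 mutant enzyme / Input: 2 µM procaspase-7 mutant as dispensed / Dosing: single nominal 8.5 µM compound dose, 0.8% DMSO final / Timing: 1 h enzyme–compound preincubation and 2 h substrate reaction, both 25 °C / Detection: p-Nitroaniline absorbance at 405 nm, read at 0 and 120 min / Replication: singlicate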
proCasp3 act = activators of human procaspase-3 D3A mutant, primary screen, biochemical, absorbance, PC-3 D3A mutant, single concentration. Caspase-3 (Homo sapiens), P42574. recombinant procaspase-3 D3A, Ac-DEVD-pNA absorbance 405 nm. activation, % at 8.5 µM. 330,000 compounds, 0.11% hits;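 active = activation above the mean of all tested compounds plus 3 SD, cut at about 21% in these data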;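 note: 0% = DMSO alone and 100% = DMSO wells spiked with extra 5 µM PC-3 D3A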
Target sequence (P42574 whole entry D9A/D28A/D175A): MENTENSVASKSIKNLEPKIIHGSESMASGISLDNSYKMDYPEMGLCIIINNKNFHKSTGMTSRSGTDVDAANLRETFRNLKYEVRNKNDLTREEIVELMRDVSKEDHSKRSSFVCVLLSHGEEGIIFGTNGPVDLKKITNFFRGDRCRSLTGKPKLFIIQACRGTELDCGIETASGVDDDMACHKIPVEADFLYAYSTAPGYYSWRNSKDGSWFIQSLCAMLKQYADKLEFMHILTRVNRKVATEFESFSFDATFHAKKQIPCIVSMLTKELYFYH
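material = Procaspase-3 D3A mutant | probe or stimulus = Ac-DEVD-pNA | compound = single dose, 8.5 µM nominal compound, 0.8% DMSO | timing = 1 h preincubation, 2 h reaction | measured by = 405 nm absorbance of p-nitroaniline, reads at 0 and 120 min | benchmarks = DMSO-only low control, 5 µM PC-3 D3A high control | repeats = singlicate, each compound tested once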
ZTA DNA inh = blocks Epstein-Barr virus ZTA, an EBNA-1 counter-screen | ZTA-DNA binding, fluorescence polarization | 320,000 compounds, 0.15% hits | inhibition, % at 11 µM | P03206; in the data active = inhibition above about 33%
Apaf-1 inh = inhibitors of human Apaf-1 apoptosome, primary screen, biochemical, DEVD-Rh110 fluorescence, uHTS. Apoptotic protease-activating factor 1 (Homo sapiens), O14727. reconstituted apoptosome caspase-3 activity. inhibition, % at 20 µM. 330,000 compounds, 0.71% hits; active = inhibition of at least 40% at 20 µM;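 note: plate controls were DMSO wells for no effect and DEVD-CHO caspase inhibitor wells for full effect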
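Material: reconstituted apoptosome with Apaf-1, cytochrome c, caspase-9, procaspase-3, dATP; medium: pH 7.5 Hepes buffer with CHAPS, BSA, DTT; also added: cytochrome c and DEVD-Rh110 substrate; timing: 30 min plus 50 min, RT; signal: Rh110 fluorescence intensity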
GSTO1 inh conf = GSTO1 inhibitor hit confirmation, counter-screen for RBBP9 inhibitor project, biochemical, fluorescence polarization, triplicate. shares compounds with GSTO1 counter. recombinant GSTO1, probe fluorescence polarization. inhibition, % at 5.96 µM. 2,400 compounds, 54% hits;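 active = inhibition above the primary screen's cutoff, its mean inhibition plus 3 SD, cut at about 35% in these data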;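 note: loss of polarization as inhibitors block binding of rhodamine sulfonate ester activity probe; 0% = GSTO1 with DMSO and 100% = wells lacking GSTO1 enzyme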
Zta DNA confirm = EBV Zta binding to ZRE DNA, inhibitors, confirmation, biochemical, fluorescence polarization, triplicate; shares compounds with ZTA DNA inh; inhibition, % at 11.1 µM; 320 compounds, 30% hits;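 active = mean inhibition across triplicate runs above the hit threshold derived for the original primary screen, cut at about 33% in these data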;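 note: 0% = Zta with DMSO and 100% = wells lacking Zta protein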
EBNA-1 counter = EBNA-1 DNA-binding inhibition, counter-screen for ZTA inhibitor project, biochemical, fluorescence polarization | shares compounds with ZTA DNA inh | inhibition, % at 14.8 µM | 320 tested, under 10 active
Apaf-1 inh conf2 = Apaf-1 inhibitors, single-dose retest, confirmation, biochemical, fluorescence, DEVD-Rh110, 20 µM; reconstituted apoptosome, caspase-3 DEVD-Rh110 fluorescence; shares compounds with Apaf-1 inh; 1,800 compounds, 25% hits; inhibition, % at 20 µM;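 active = mean inhibition of at least 40% at 20 µM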;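 note: plate controls were DMSO wells for no effect and DEVD-CHO caspase inhibitor control wells for full effect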
Rh110 interf inh = Rh110 fluorescence interference by putative Apaf-1 inhibitors, confirmation, artefact control for Apaf-1 inhibitor project, biochemical, 20 µM; shares compounds with Apaf-1 inh; quenched caspase reaction; activation (fluorescence interference), % at 20 µM; 1,800 tested, under 10 active;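 active = signal rise of 40% or more at 20 µM, treated as a fluorescence artifact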
Apaf1 inh interf = fluorescence interference of Apaf-1 inhibitor hits, dose response, artefact control for Apaf-1 inhibitor project. shares compounds with Apaf-1 inh. fluorescence interference counterscreen, Apaf-1 assay format. IC50, µM. 460 tested, under 10 active
Starred values were filed as active, the others as inactive. An excerpt weighted towards active compounds, which were near 1.8% of everything screened. Unless noted, the rule behind the calls is not given here.

How did COc1ccc(N(C(=O)c2snc(C(N)=O)c2N)C(C(=O)NCC2CCCO2)c2ccc3ncccc3c2)cc1OC (configuration not stated) do in these assays?
GSTO1 counter: 4; EBNA-1 inh: 5; procasp7 counter: 3; proCasp3 act: 8; ZTA DNA inh: -2; Apaf-1 inh: -1

What do the screens show for `CCOc1ccc(-n2ccc(=O)c(C(=O)Nc3ccc(S(=O)(=O)Nc4ncccn4)cc3)n2)cc1`?
GSTO1 counter: -5; EBNA-1 inh: 8; procasp7 counter: 4; proCasp3 act: -1; ZTA DNA inh: 2; Apaf-1 inh: -9

How did Cc1ccc(CN2CCNC(=O)C2CC(=O)N(C)CCc2cnn(C)c2)cc1 (configuration not stated) do in these assays?
Apaf-1 inh: -7

How did CC1CCc2c(sc(NC(=O)CSc3nc(N)cc(=O)[nH]3)c2C(N)=O)C1 (configuration not stated) do in these assays?
Apaf-1 inh: 8

How did O=C1/C(=C\c2ccco2)SC(=S)N1c1ccc(O)cc1 do in these assays?
GSTO1 counter: 29; EBNA-1 inh: 9; procasp7 counter: -20; proCasp3 act: -21; ZTA DNA inh: -10; Apaf-1 inh: 12

What do the screens show for `CCOc1ccc2nc3cc(NCc4ccc(OC)cc4)ccc3c(N)c2c1`?
GSTO1 counter: 50*; EBNA-1 inh: 13; procasp7 counter: -10; proCasp3 act: -3; ZTA DNA inh: 101*; Apaf-1 inh: 96*; GSTO1 inh conf: 32; Apaf-1 inh conf2: 82*; Rh110 interf inh: -4; Apaf1 inh interf: >100

How did O=C(CN1CCN(S(=O)(=O)c2ccccc2F)CC1)Nc1ccnn1C1CCCC1 do in these assays?
procasp7 counter: 4; proCasp3 act: 6; ZTA DNA inh: -1; Apaf-1 inh: 10

What do the screens show for `CCOC(=O)c1c(C)oc2c1C(=O)c1ccccc1C2=O`?
GSTO1 counter: 66*; EBNA-1 inh: -2; procasp7 counter: -15; proCasp3 act: 10; ZTA DNA inh: -7; Apaf-1 inh: 69*; GSTO1 inh conf: 64*; Apaf-1 inh conf2: 68*; Rh110 interf inh: 2; Apaf1 inh interf: >100

Results for O=C(c1ccc2ccccc2n1)N1CCN(S(=O)(=O)c2ccccc2)CC1 ?
procasp7 counter: 2; proCasp3 act: 3; Apaf-1 inh: -5

How did CCNc1ccc2noc3c2c1C(=O)c1ccccc1-3 do in these assays?
GSTO1 counter: 94*; EBNA-1 inh: -3; procasp7 counter: -23; proCasp3 act: -21; ZTA DNA inh: 63*; Apaf-1 inh: 8; GSTO1 inh conf: 76*; Zta DNA confirm: 19; EBNA-1 counter: 9

How did CC(=O)N(C1=C(O)c2ccccc2C(=O)C1=O)C1CCCCC1 do in these assays?
GSTO1 counter: 0; EBNA-1 inh: 3; procasp7 counter: 3; proCasp3 act: -6; ZTA DNA inh: 3; Apaf-1 inh: 6

How did CCCCn1c(NC(=O)c2ccc(Br)o2)c(S(=O)(=O)c2ccccc2)c2nc3ccccc3nc21 do in these assays?
GSTO1 counter: 58*; EBNA-1 inh: 21; procasp7 counter: -2; proCasp3 act: -6; ZTA DNA inh: 11; Apaf-1 inh: 71*; GSTO1 inh conf: 67*; Apaf-1 inh conf2: 31; Rh110 interf inh: -2

How did CCOC(=O)c1c(C)n(-c2ccc(C)cc2)c2c(C(C(C)=O)C(=O)O)c(Br)c(O)c(O)c12 (configuration not stated) do in these assays?
GSTO1 counter: 64*; EBNA-1 inh: 0; procasp7 counter: -24; proCasp3 act: -1; ZTA DNA inh: -15; Apaf-1 inh: 50*; GSTO1 inh conf: 8; Apaf-1 inh conf2: 62*; Rh110 interf inh: 5; Apaf1 inh interf: >100

Results for Cc1ccc(C)c(S(=O)(=O)C(C#N)c2nc3ccccc3nc2N2CCOCC2)c1 (configuration not stated) ?
GSTO1 counter: 7; EBNA-1 inh: 3; procasp7 counter: -7; proCasp3 act: -8; ZTA DNA inh: -3; Apaf-1 inh: 25

How did CCCNC(=O)NC(=O)CN1C(=O)NC(C)(c2ccc3ccccc3c2)C1=O (configuration not stated) do in these assays?
GSTO1 counter: 1; EBNA-1 inh: -10; procasp7 counter: 1; proCasp3 act: 1; ZTA DNA inh: -16; Apaf-1 inh: 0

What do the screens show for `COC(=O)CCCC1=CC2=C(c3ccccc3)C(=O)C(C)(OC(=O)C3CCCC3)C(=O)C2=CN1C1CCCC1` (configuration not stated)?
GSTO1 counter: 26; EBNA-1 inh: 2; procasp7 counter: -9; proCasp3 act: -3; ZTA DNA inh: 7; Apaf-1 inh: 28

What do the screens show for `COCCn1c(N)c(C(=O)OCc2ccccc2)c2nc3ccccc3nc21`?
GSTO1 counter: 70*; EBNA-1 inh: -1; procasp7 counter: 1; proCasp3 act: 2; ZTA DNA inh: -12; Apaf-1 inh: 94*; GSTO1 inh conf: 58*; Apaf-1 inh conf2: 8; Rh110 interf inh: 1

Results for O=c1[nH]c(C2CCN(S(=O)(=O)c3ccccc3F)CC2)nc2c1nnn2Cc1ccc(F)cc1 ?
GSTO1 counter: 29; EBNA-1 inh: -4; procasp7 counter: -4; proCasp3 act: 2; ZTA DNA inh: -8; Apaf-1 inh: 21

Compound activity from PubChem BioAssay.
